Screening results: PubChem, several laboratories
Ecoli WT expand: growth inhibitors of wild-type E. coli, primary screen, strain BW25113, expanded library, OD600. OD600 absorbance. growth inhibition, % at 100 µM. 98,000 compounds, 0.15% hits. AID 710, 2007;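 active = growth inhibition above about 50% at one test dose, limit read from the data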;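 note: growth measured after 20 h incubation at 37 °C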
CYP2C19 act: human CYP2C19 activators, primary screen, biochemical, luminescence; Cytochrome P450 2C19 (Homo sapiens), P33261; recombinant CYP2C19, luciferin-H EGE luminescence; stronger effect = higher value; 0 = fully inhibited enzyme, 1 = untreated enzyme; activation factor at 5 µM; 96,000 tested, under 10 active; AID 1025, 2008;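 active = activation factor of at least 2 at 5 µM in the primary screen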;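 note: 0 = wells with 2.5 mM tranylcypromine and 1 = vehicle-only wells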
CYP2C9 activ: human CYP2C9 activators, primary screen, biochemical, luminescence. Cytochrome P450 2C9 (Homo sapiens), P11712. recombinant CYP2C9, luciferin-H conversion; stronger effect = higher value; factor 1 = untreated enzyme, 0 = blocked. activation factor at 5 µM. 96,000 compounds, 1.4% hits. AID 1024, 2008;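 active = activation factor of 2 or more for CYP2C9 at a 5 µM dose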;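 note: 0 = sulfaphenazole-blocked wells and 1 = vehicle-only wells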
Target sequence (P11712 whole entry, looked up): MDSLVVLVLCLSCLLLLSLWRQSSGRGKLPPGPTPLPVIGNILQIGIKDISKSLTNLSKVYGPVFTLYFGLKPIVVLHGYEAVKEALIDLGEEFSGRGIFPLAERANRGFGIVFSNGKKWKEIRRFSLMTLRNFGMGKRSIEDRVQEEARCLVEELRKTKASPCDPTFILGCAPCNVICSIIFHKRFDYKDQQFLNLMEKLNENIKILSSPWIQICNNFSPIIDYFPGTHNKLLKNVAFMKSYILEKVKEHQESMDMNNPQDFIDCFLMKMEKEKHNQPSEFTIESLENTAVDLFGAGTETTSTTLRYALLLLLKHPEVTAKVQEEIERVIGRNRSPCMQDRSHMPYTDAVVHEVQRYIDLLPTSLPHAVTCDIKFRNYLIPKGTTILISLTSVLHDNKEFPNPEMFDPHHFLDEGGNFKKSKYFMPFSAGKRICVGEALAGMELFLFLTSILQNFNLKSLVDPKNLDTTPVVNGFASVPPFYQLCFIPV
tolC growth inh: growth inhibitors of E. coli tolC mutant, primary screen, strain BW25113 ΔtolC::kan, 384-well; OD615; 65,000 compounds, 2.2% hits; growth inhibition, % at 10 µM (by protocol); AID 573, 2007;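 active = growth inhibition at or above a cutoff equal to the mean over every tested compound plus 3 SD, cut at about 60% in these data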;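 note: growth measured after 20 h incubation at 37 °C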
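signal = optical density read at 615 nm | test system = E. coli ΔtolC::kan strain BW25113 | timing = 20 h compound exposure of bacteria at 37 °C | buffer or medium = LB medium plus 50 µg/mL kanamycin | compound dosing = 10 µM final, single dose | evaluation = % inhibition of E. coli growth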
CYP2C19 inhib: blockers of cytochrome P450 2C19 activity – biochemical, luminescence, ADME assay, primary screen; inhibition, % at 5 µM; CYP2C19 Supersomes, luciferin-H EGE luminescence, 30 min; 96,000 compounds, 21% hits;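 active = CYP2C19 inhibition above a set limit at 5 µM in the primary screen, cut at about 50% in these data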;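 note: plate controls were negative control wells for no effect and 2.5 mM tranylcypromine positive control for full effect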
CYP2C9 inhib: blockers of cytochrome P450 2C9 activity – biochemical, luminescence, ADME assay, primary screen; CYP2C9 Supersomes, luciferin-H conversion; inhibition, % at 5 µM; 96,000 compounds, 20% hits;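 active = blocking of liver enzyme CYP2C9 beyond about 50% at 5 µM, limit read from the data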
* hit, by the source's call; nt = no result given. Rows were chosen to be rich in hits. Some 29% of all compounds tested hit in one or more screens of this group.

SMILES	Ecoli WT expand	CYP2C19 act	CYP2C9 activ	tolC growth inh	CYP2C19 inhib	CYP2C9 inhib
Cc1ccnc2nc(C(=O)N3CCN(S(=O)(=O)c4ccccc4)CC3)nn12	-3	1.1	1.2	-9	-6	-19
Cc1ccc(OCCCC(=O)N2CCOCC2)cc1	-1	0.2	1.1	nt	75*	-8
O=C(Nc1ccccc1C(=O)N1CCOCC1)C1CC(=O)N(C2CCCC2)C1 (stereo unspecified)	3	1.2	1.1	-14	-16	-14
COc1ccc(S(=O)(=O)N(CC(=O)N2CCN(c3ccccc3OC)CC2)c2ccccc2)cc1	nt	0.2	0.1	17	85*	87*
O=C(NC1CCCCC1)Nn1c(-c2ccccc2)nc2ccccc2c1=O	nt	nt	nt	7	nt	nt
COc1cccc(-c2cc(C(=O)N3CCCCC3C)no2)c1 (stereo unspecified)	4	0.9	1.2	2	9	-24
Cc1ccc(OCC(O)CN2CCN(c3ccccc3)CC2)cc1 (stereo unspecified)	1	1	1.2	1	-2	-20
CCc1nnc(NC(=O)c2ccc(NS(=O)(=O)c3ccccc3)cc2)s1	-16	nt	nt	20	nt	nt
CN1CCN(/C=N/c2c(C#N)cnn2Cc2ccccc2)CC1	6	1.1	1.1	-16	-6	-7
Cc1ccccc1CN(c1ccc(C(=O)Nc2ccccc2C(=O)N2CCCC2)cc1)S(C)(=O)=O	-6	0	0.1	nt	99*	91*
CCCCN(CC)S(=O)(=O)c1ccc(C(=O)Nc2nnc(-c3cccs3)o2)cc1	-1	0.7	0.6	99*	32	42
O=C(CSc1nnnn1C1CCCC1)NCc1ccc2c(c1)OCO2	5	0.6	0.4	0	36	61*
C=CCOC(=O)c1[nH]c2c(c1C)C(=O)CC(c1ccco1)C2 (stereo unspecified)	1	0	0.2	4	96*	80*
Cc1nn(Cc2ccc(Cl)cc2Cl)c(Cl)c1/C=C/C(=O)OCC(=O)NCC(F)(F)F	-7	0.8	0.6	nt	22	42
COc1ccccc1CNC(=O)c1oc2ccc(S(=O)(=O)N3CCCC3)cc2c1C	-14	0.5	0.3	49	47	73*
COc1ccc(Cc2noc(COc3ccc(Cl)cc3)n2)cc1	4	0.7	0.8	nt	28	17
COc1ccc(CNC(=O)c2cc(-c3ccccc3OC)on2)cc1	-2	1	2.7*	69*	-2	-165
CCn1cc(C(=O)NC(=S)Nc2cccc(O)c2)cn1	6	0.4	1.7	nt	65*	-68
CCOc1ccc(-c2nnc3sc(-c4ccccc4OC)nn23)cc1	nt	nt	nt	5	nt	nt
N#Cc1c(-c2ccco2)nc(SCc2ccc(F)cc2)[nH]c1=O	-1	0.7	0.4	42	26	63*
CC(C)N1C(=O)CCC1C(=O)NCCc1ccccc1 (stereo unspecified)	-2	0.9	0.8	-9	7	18
COc1cccc2cc3c(=O)oc4ccccc4c3nc12	-5	0.9	0.8	nt	8	24
O=C(NC1CCCC1)C(c1c[nH]c2ccccc12)N(C(=O)Cn1nnc(-c2ccc(Cl)cc2)n1)c1ccccc1 (stereo unspecified)	-6	0.7	0.3	nt	30	67*
CCN(CC)c1ccc(SS(=O)(=O)O)cc1	1	1.1	1.1	nt	-12	-9
O=C(NC1CCCCC1)C(c1ccc2ncccc2c1)N(Cc1ccccc1)C(=O)c1cccs1 (stereo unspecified)	-6	0.9	0.3	nt	11	73*
